Measurements taken from ChEMBL document CHEMBL4190223, “Natural Products Discovered in a High-Throughput Screen Identified as Inhibitors of RGS17 and as Cytostatic and Cytotoxic Agents for Lung and Prostate Cancer Cell Lines” (J Nat Prod, 2017).
The source made the active and inactive calls. The calls are words filed in the database; no cut-off is given here.

Columns and labels:
HEK293 [1] = test: Inhibition of Galphao interaction with GFP-fused RGS17 (unknown origin) deltaN mutant expressed in HEK293 cells assessed as disruption of RGS17 localization at cell membranes at 100 uM up to 30 mins by confocal microscopic analysis; format: cell-based; details: Homo sapiens
Method in brief: (§1)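 HEK293T cells plated at 25 000 per well on poly-D-lysine glass and kept overnight at 37 °C, 5% CO2. Next day cotransfected with hGαo (pcDNA3.1) and GFP-RGS17 N (Lipofectamine 2000). After 24 h, cells moved to serum-free, phenol-red-free DMEM and given compound (final 0.07–0.8% DMSO). Live confocal imaging; ImageJ cross-sectional intensity analysis, each T=final image normalised to the T=0 maximum.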

HEK293 [2] = test: Inhibition of Galphao interaction with GFP-fused RGS17 (unknown origin) deltaN mutant expressed in HEK293 cells assessed as increase in RGS17 deltaN mutant localization at cytoplasm at 100 uM up to 30 mins by confocal microscopic analysis; format: cell-based; details: Homo sapiens; method in brief: as §1
HEK293 [3] = test: Induction of morphological changes in HEK293 cells assessed as cell shrinkage at 100 uM measured over 30 mins; format: cell-based; details: human, hek293, 0.5 h
[4] = biological target: T1, Regulator of G-protein signaling 17 (Homo sapiens) (UniProt Q9UGC6); test: Binding affinity to RGS17 (unknown origin) assessed as molecular weight of covalent adduct at 100 uM after 72 hrs by ESI-MS analysis (reference value: 16232 Da)
T1 sequence (whole entry): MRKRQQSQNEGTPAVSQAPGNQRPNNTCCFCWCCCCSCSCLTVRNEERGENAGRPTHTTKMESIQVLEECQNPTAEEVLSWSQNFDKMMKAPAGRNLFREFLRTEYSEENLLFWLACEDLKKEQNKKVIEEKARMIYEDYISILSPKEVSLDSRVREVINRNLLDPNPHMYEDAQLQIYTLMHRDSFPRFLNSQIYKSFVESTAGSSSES
Method in brief: (§2)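 RGS17 N (1ZV4 construct, 20 μM) in 25 mM HEPES, 100 mM NaCl, 5% DMSO, pH 8, incubated with or without 100 μM compound at 4 °C for 72 h. Then dialysed twice against 25 mM NH4HCO3 at 4 °C for 24 h to strip noncovalent ligand, followed by ESI-TOF mass analysis for adducted species.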

A549 [5] = test: Growth inhibition of human A549 cells measured every 2 hrs over 6 days by live cell imaging based method; format: functional
Method in brief: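 A549 cells harvested by trypsin, plated at 1000 cells/well in 24-well plates, left overnight to attach, then treated in triplicate with compound or matched DMSO (≤0.2% final). Confluence imaged live every 2 h over 6 days. Change in confluence relative to DMSO plotted against concentration. IC50 taken from a linear regression of each curve at 0.5 relative growth.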

PC-3 [6] = test: Growth inhibition of E-cadherin expressing human PC3 cells transfected with RGS17 at 31.6 to 56.2 uM after 1 hr by sulforhodamine B assay; format: functional, cell-based
HEK293 [7] = test: Inhibition of Galphao interaction with GFP-fused RGS17 (unknown origin) deltaN mutant expressed in HEK293 cells assessed as increase in RGS17 deltaN mutant localization at cytoplasm at 10 uM up to 20 mins by confocal microscopic analysis; format: cell-based; details: Homo sapiens
Method in brief: (§3)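 HEK293T cells plated at 25 000/well on poly-D-lysine glass-bottom wells and co-transfected (Lipofectamine 2000) with hGαo and N-terminal GFP-fused RGS17 ΔN. After 24 h, switched to serum-free, phenol-red-free DMEM and compound added (0.07–0.8% DMSO final). Imaged by confocal microscopy; cross-sectional fluorescence profiles at T=0 and T=final, each pair normalised to the highest T=0 intensity.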

Homo sapiens = species on record: Homo sapiens; test: Growth inhibition of human TEM4-18 cells after 1 hr by sulforhodamine B assay; format: functional
HEK293 [8] = test: Induction of morphological changes in HEK293 cells assessed as cell shrinkage at 100 uM; format: cell-based; details: human, hek293, 100 µM
HEK293 [9] = test: Inhibition of Galpha0 interaction with GFP-fused RGS17 (unknown origin) deltaN mutant expressed in HEK293 cells assessed as increase in RGS17 deltaN mutant localization at cytoplasm at 100 uM up to 5 mins by confocal microscopic analysis; format: cell-based; details: Homo sapiens; method in brief: as §3
[10] = Solubility of the compound in aqueous buffer solution; format: physicochemical
[11] = biological target: T1, Regulator of G-protein signaling 17 (Homo sapiens); test: (§4) Inhibition of wild type GST-tagged RGS17 (unknown origin) interaction with biotinylated Galphao after 30 mins in presence of AMF and GDP by AlphaScreen assay
Method in brief: (§5)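 AlphaScreen assay: RGS17 (WT or C117A) on anti-GST beads, 10 nM final, preincubated 30 min with compound (half-log series, 100 μM to 1 nM final). Gαo-biotin on streptavidin beads then added with AMF and GDP, 10 nM final. Negative controls lacked AMF. Data n = 3, run at least in duplicate.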

[12] = biological target: T2, Regulator of G-protein signaling 17 (Homo sapiens, UniProt Q9UGC6); test: as §4; method in brief: as §5
T2 sequence (Q9UGC6 whole entry): T1 sequence (whole entry)

[13] = biological target: Regulator of G-protein signaling 17 (Homo sapiens, UniProt Q9UGC6, C117A); test: Inhibition of RGS17 (unknown origin) C117A mutant interaction with biotinylated Galphao after 30 mins in presence of AMF and GDP by AlphaScreen assay; method in brief: as §5
HEK293 [14] = test: Induction of morphological changes in HEK293 cells assessed as plasma membrane blebbing at 100 uM; format: cell-based; details: human, hek293, 100 µM
[15] = Thiol reactivity of the compound assessed as cysteine adduct formation at 100 uM after 4 hrs in presence of N-Acetylcysteine by Ellman's method; format: physicochemical
Method in brief: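 Ellman assay: N-acetylcysteine (100 μM) incubated with compound (100 μM, 1:1) for 4 h at 37 °C. DTNB (1 mM) then added and absorbance read at 412 nm against N-acetylcysteine alone; N-ethylmaleimide as thiol-reactive control; n = 3.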

[16] = biological target: T1, Regulator of G-protein signaling 17 (Homo sapiens); test: Binding affinity to RGS17 (unknown origin) assessed as change in melting temperature by differential scanning fluorimetry
HEK293 [17] = test: Inhibition of Galphao interaction with GFP-fused RGS17 (unknown origin) deltaN mutant expressed in HEK293 cells assessed as increase in RGS17 deltaN mutant localization at cytoplasm at 10 uM up to 5 mins by confocal microscopic analysis; format: cell-based; details: Homo sapiens; method in brief: as §3
PC-3 [18] = test: Growth inhibition of E-cadherin expressing human PC3 cells after 1 hr by sulforhodamine B assay; format: functional, cell-based
[19] = biological target: T1, Regulator of G-protein signaling 17 (Homo sapiens); test: Inhibition of RGS17 (unknown origin)-mediated CREB phosphorylation
[20] = biological target: T1, Regulator of G-protein signaling 17 (Homo sapiens); test: Binding affinity to RGS17 (unknown origin) assessed as covalent adduct formation at 100 uM after 72 hrs by ESI-MS analysis; method in brief: as §2
RWPE-1 = test: Growth inhibition of human RWPE1 cells at 31.6 to 56.2 uM after 1 hr by sulforhodamine B assay; format: cell-based; details: rwpe-1, 1 h
[21] = biological target: T1, Regulator of G-protein signaling 17 (Homo sapiens); test: Binding affinity to RGS17 (unknown origin) assessed as change in chemical shift perturbations by NMR spectroscopic analysis
[22] = biological target: Guanine nucleotide-binding protein G(o) subunit alpha (Homo sapiens) (UniProt P09471); test: Binding affinity to Galphao (unknown origin) assessed as change in melting temperature by differential scanning fluorimetry
[23] = biological target: T2, Regulator of G-protein signaling 17; test: Inhibition of RGS17 (unknown origin) GAP activity in presence of GTP by malachite green dye based assay
HEK293 [24] = test: Inhibition of Galphao interaction with GFP-fused RGS17 (unknown origin) deltaN mutant expressed in HEK293 cells assessed as increase in RGS17 deltaN mutant localization at cytoplasm at 10 uM up to 30 mins by confocal microscopic analysis; format: cell-based; details: Homo sapiens; method in brief: as §1
HEK293 [25] = test: Inhibition of Galphao interaction with GFP-fused RGS17 (unknown origin) deltaN mutant expressed in HEK293 cells assessed as increase in RGS17 deltaN mutant localization at cytoplasm at 100 uM up to 20 mins by confocal microscopic analysis; format: cell-based; details: Homo sapiens; method in brief: as §1
A549 [26] = test: Growth inhibition of human A549 cells up to 1 uM measured every 2 hrs over 6 days by live cell imaging based method; format: functional
Method in brief: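 A549 cells trypsinised, counted and seeded at 1000 per well in 24-well plates, then allowed to attach overnight. Treated in triplicate up to 1 μM compound (≤0.2% DMSO, matched DMSO control). Confluence imaged every 2 h for 6 days by live-cell imaging. Confluence change relative to DMSO plotted against concentration; IC50 from linear regression at 0.5 relative growth.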

[27] = biological target: T1, Regulator of G-protein signaling 17 (Homo sapiens); test: Inhibition of Galphao interaction with GFP-fused full length RGS17 (unknown origin) expressed in HEK293 cells assessed as disruption of RGS17 localization at cell membranes at 100 uM after 10 mins by confocal microscopic analysis; format: cell-based
Method in brief: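 HEK293T cells co-transfected with hGαo and N-terminal GFP-fused full-length RGS17, then treated with 100 μM compound in serum-free, phenol-red-free DMEM. RGS17 membrane localisation followed by confocal imaging at 0 and 10 min.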

Chain of Regulator of G-protein signaling 17 (Homo sapiens, UniProt Q9UGC6, C117A) (Q9UGC6 whole entry C117A): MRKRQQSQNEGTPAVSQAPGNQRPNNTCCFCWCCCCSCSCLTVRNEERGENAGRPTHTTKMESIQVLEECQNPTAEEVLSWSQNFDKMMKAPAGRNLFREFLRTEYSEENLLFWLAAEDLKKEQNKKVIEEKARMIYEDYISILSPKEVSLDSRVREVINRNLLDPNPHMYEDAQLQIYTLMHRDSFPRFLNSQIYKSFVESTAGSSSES
Chain of Guanine nucleotide-binding protein G(o) subunit alpha (Homo sapiens) (P09471 2-354 limits assumed): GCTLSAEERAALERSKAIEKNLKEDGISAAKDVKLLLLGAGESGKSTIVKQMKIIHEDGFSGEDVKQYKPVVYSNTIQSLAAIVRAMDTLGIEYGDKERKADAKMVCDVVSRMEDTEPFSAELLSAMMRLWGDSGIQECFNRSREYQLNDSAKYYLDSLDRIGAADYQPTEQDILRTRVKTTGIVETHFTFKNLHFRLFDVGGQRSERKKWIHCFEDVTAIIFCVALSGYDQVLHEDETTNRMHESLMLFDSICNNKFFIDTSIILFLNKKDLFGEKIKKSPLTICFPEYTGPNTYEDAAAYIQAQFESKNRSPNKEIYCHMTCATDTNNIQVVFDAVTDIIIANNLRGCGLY

| SMILES | Activity [4] [Da] | IC50 (A549 [5]) [µM] | growth inhibition (GI) (PC-3 [6]) | growth inhibition (GI) (Homo sapiens) | Activity (HEK293 [8]) | inhibition (HEK293 [9]) | inhibition [11] | IC50 [12] [µM] | IC50 [13] [µM] | Activity (HEK293 [14]) | Activity [15] | Activity [16] | inhibition (HEK293 [17]) | growth inhibition (GI) (PC-3 [18]) | inhibition [19] | Activity [20] | growth inhibition (GI) (RWPE-1) | Activity [21] | IC50 [23] [µM] | inhibition (HEK293 [24]) | other results |
| --- | --- | --- | --- | --- | --- | --- | --- | --- | --- | --- | --- | --- | --- | --- | --- | --- | --- | --- | --- | --- | --- |
| Cc1ccc(-n2sc(=O)n(Cc3ccc(F)cc3)c2=O)cc1 | – | – | – | – | – | – | – | – | – | – | – | – | – | – | – | – | – | – | – | – | inhibition (HEK293 [1]): inactive; inhibition (HEK293 [2]): inactive; Activity (HEK293 [3]): Toxic |
| CC1=C(O)C(=O)C=C2C1=CC=C1[C@@]2(C)CC[C@@]2(C)[C@@H]3C[C@](C)(C(=O)O)CC[C@]3(C)CC[C@]12C [CELASTROL] | 16200 | 0.69 | inactive | Dose-dependent effect | Non-Toxic | Active | Dose-dependent effect | 10.5 | > 100 | Non-Toxic | Not Active | inactive | Active | Dose-dependent effect | inactive | Active | Toxic | inactive | – | – | inhibition (HEK293 [7]): Active; solubility [10]: Insoluble |
| CC(C)=CCC[C@]1(C)C=Cc2c(O)c3c(c(CC=C(C)C)c2O1)O[C@]12C(=C[C@@H]4C[C@H]1C(C)(C)O[C@@]2(C/C=C(/C)C(=O)O)C4=O)C3=O [GAMBOGIC ACID] | – | – | – | – | – | – | – | – | – | – | – | – | – | – | – | – | – | – | 10 | – | Activity [22]: Active |
| O=c1c(-c2cc(O)c(O)c(O)c2)coc2cc(O)c(O)c(O)c12 [IRIGENOL] | 16200 | – | – | – | Non-Toxic | – | Dose-dependent effect | 47.2 | 81.8 | Non-Toxic | Active | inactive | – | – | – | inactive | – | inactive | 35 | Active | inhibition (HEK293 [25]): Active; growth inhibition (GI) (A549 [26]): inactive |
| C[n+]1cc2c3c(ccc2c2ccc4cc5c(cc4c21)OCO5)OCO3 [SANGUINARIUM] | 16200 | 0.61 | inactive | Dose-dependent effect | Non-Toxic | Active | Dose-dependent effect | 72.8 | > 100 | Non-Toxic | Active | inactive | Active | Dose-dependent effect | inactive | inactive | Toxic | inactive | 12 | Active | inhibition [27]: inactive |
